Data set [1] deals with T1, Prostaglandin G/H synthase 1 (Ovis aries) (UniProt P05979).
T1 sequence (whole entry): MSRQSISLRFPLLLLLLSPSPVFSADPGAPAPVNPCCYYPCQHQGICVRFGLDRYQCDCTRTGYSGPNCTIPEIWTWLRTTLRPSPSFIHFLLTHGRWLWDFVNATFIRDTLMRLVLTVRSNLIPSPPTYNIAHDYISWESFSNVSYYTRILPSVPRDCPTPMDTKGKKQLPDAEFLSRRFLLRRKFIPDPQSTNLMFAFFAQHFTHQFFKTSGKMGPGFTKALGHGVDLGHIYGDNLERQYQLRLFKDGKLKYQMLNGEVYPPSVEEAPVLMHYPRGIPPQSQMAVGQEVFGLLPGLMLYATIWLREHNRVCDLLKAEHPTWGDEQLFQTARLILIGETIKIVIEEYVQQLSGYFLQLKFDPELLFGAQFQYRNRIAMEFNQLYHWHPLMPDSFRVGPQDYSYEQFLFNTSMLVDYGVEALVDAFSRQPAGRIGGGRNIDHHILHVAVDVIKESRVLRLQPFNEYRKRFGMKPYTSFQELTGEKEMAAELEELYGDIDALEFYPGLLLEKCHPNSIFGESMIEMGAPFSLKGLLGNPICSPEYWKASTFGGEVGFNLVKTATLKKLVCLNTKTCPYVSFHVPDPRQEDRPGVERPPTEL
The data set is described as follows: Inhibition of ovine COX1 assessed as PGE2 formation at 10 ug/ml by LC-MS-MS analysis. Put shortly:
(§1)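 COX-1 (ovine) or COX-2 (human), 0.2 µg, activated in Tris-HCl pH 8.0 with hematin (1 µM final) and L-epinephrine (2 mM final). Test solution preincubated 10 min at 37 °C. Reaction started with arachidonic acid (5 µM final), stopped with HCl after 2 min. d4-PGE2 added as internal standard and PGE2 extracted with […] for LC-MS.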

Data set [2] has as its system MCF7. The data set can be described thus: Cytotoxicity against human MCF7 cells assessed as cell growth inhibition at 20 ug/ml after 72 hrs by sulforhodamine B assay. The class given is functional, cell-based. Put shortly:
(§2)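 Cells held in medium with 10% heat-inactivated FBS and penicillin/streptomycin/amphotericin B (Hepa1c1c7 in α-MEM; MCF-7 in MEME plus 10 mg/L insulin). Samples added in triplicate, 37 °C, 5% CO2, 72 h. Cells fixed with cold 20% TCA at 4 °C for 30 min, stained with 0.4% sulforhodamine B, dye dissolved in 10 mM Tris pH 10, OD read at 515 nm. Growth given as % of 10% aqueous DMSO control.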

Data set [3] has as its target T2, Prostaglandin G/H synthase 2 (Homo sapiens) (UniProt P35354).
T2 sequence (whole entry): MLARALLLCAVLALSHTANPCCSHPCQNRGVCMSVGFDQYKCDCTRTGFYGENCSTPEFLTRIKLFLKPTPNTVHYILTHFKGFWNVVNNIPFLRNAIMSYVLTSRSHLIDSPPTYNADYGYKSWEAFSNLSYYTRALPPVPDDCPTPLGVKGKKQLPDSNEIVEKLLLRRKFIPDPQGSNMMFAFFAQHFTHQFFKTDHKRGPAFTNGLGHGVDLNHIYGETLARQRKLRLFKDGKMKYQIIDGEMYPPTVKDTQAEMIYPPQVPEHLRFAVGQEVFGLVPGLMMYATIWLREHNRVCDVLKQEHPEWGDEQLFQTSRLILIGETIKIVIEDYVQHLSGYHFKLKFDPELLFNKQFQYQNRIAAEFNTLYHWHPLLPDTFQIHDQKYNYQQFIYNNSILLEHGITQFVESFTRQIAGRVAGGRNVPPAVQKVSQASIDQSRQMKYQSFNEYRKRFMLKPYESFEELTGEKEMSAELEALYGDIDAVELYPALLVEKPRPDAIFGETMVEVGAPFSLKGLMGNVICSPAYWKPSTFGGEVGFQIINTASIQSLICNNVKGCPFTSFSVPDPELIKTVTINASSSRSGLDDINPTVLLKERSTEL
The data set can be described thus: Inhibition of human COX2 assessed as PGE2 formation at 10 ug/ml by LC-MS-MS analysis. In short, it runs like this:
as §1

Data set [4] relates to RAW264.7. The data set can be described thus: Inhibition of NO production in mouse RAW264.7 cells at 20 ug/ml after 30 mins by Griess assay. It counts as functional, cell-based. Conditions: in the assay text read “after 24 hrs” for “after 30 mins”. In short, it runs like this:
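RAW 264.7 cells plated for 24 h. Compound in phenol red-free DMEM added 30 min before LPS (1 µg/mL), then 24 h incubation. Nitrite measured with Griess reagent (1% sulfanilamide, 0.1% N-(1-naphthyl)ethylenediamine in 2.5% H3PO4) at 540 nm, against an NaNO2 standard curve.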

A short description of data set [5]: Cytotoxicity against mouse Hepa-1c1c7 cells assessed as cell growth inhibition at 20 ug/ml after 72 hrs by sulforhodamine B assay. It counts as cell-based. Conditions: hepa-1c1c7, 72 h. In short, it runs like this: as §2

Inhibition and Activity data for 10 compounds are collected here from ChEMBL document CHEMBL1687868, “Bioactive compounds from the fern Lepisorus contortus” (J Nat Prod, 2011).

The source made the active and inactive calls. The calls are words filed in the database; no cut-off is given here.

Consider `O=C(/C=C/c1ccc(O)c(O)c1)O[C@H]1[C@H](O)[C@@H](O[C@@H]2OC[C@](O)(CO)[C@H]2O)[C@H](OCCc2ccc(O)c(O)c2)O[C@@H]1CO` [FUCATOSIDE A], for which the inhibition entry in data set [1], in data set [3] and in data set [4] was “inactive” throughout. The Activity result in data set [2] was “Not toxic”; in data set [5], “Non-toxic”.
Turning to `COc1c(-c2ccc(O)c(O)c2)oc2cc(O[C@@H]3O[C@H](CO[C@@H]4O[C@@H](C)[C@H](O)[C@@H](O)[C@H]4O)[C@@H](O)[C@H](O)[C@H]3O)cc(O)c2c1=O`, the inhibition result in data set [1], in data set [3] and in data set [4] was “inactive” in each case. Besides, the Activity result in data set [2] was “Not toxic”; in data set [5] it was “Non-toxic”.
Turning to `OC[C@H]1O[C@@H](OCCc2ccc(O)c(O)c2)[C@H](O)[C@@H](O)[C@@H]1O`, the inhibition entry in data set [1], in data set [3] and in data set [4] was “inactive” in each case. The Activity result in data set [2] was “Not toxic”; in data set [5] it was “Non-toxic”.
For the compound `COc1c(-c2ccc(O)c(O)c2)oc2cc(O[C@@H]3O[C@H](CO)[C@@H](O)[C@H](O)[C@H]3O)cc(O)c2c1=O` [TRANSILIN], the inhibition result in data set [1], in data set [3] and in data set [4] was “inactive” throughout. Moreover, the Activity result in data set [2] is “Not toxic”; in data set [5], “Non-toxic”.
For `O=c1c(O[C@@H]2O[C@H](CO)[C@@H](O)[C@H](O)[C@H]2O)c(-c2ccc(O)c(O)c2)oc2cc(O)cc(O)c12` [ISOQUERCETIN], the inhibition entry in data set [1], in data set [3] and in data set [4] was “inactive” each time. In addition, the Activity result was “Not toxic” in data set [2] and “Non-toxic” in data set [5].
In the case of `COc1c(-c2ccc(O)cc2)oc2cc(O[C@@H]3O[C@H](CO[C@@H]4O[C@@H](CO)[C@H](O)[C@H]4O)[C@@H](O)[C@H](O)[C@H]3O)cc(O)c2c1=O`, the inhibition result in data set [1], in data set [3] and in data set [4] was “inactive” in each case. The Activity entry in data set [2] is “Not toxic”; in data set [5], “Non-toxic”.
As to `COc1c(-c2ccc(O)cc2)oc2cc(O[C@@H]3O[C@H](CO)[C@@H](O)[C@H](O)[C@H]3O)cc(O)c2c1=O`, the inhibition entry in data set [1], in data set [3] and in data set [4] was “inactive” throughout. Besides, the Activity entry in data set [2] is “Not toxic”; in data set [5], “Non-toxic”.
Regarding `O=C(/C=C/c1ccc(O)c(O)c1)O[C@H]1[C@H](O)[C@@H](CO)O[C@@H](OCCc2ccc(O)cc2)[C@@H]1O[C@@H]1OC[C@](O)(CO)[C@H]1O`, the inhibition result in data set [1], in data set [3] and in data set [4] was “inactive” each time. Besides, the Activity result was “Not toxic” in data set [2] and “Non-toxic” in data set [5].
For the compound `O=c1ccn([C@@H]2O[C@H](CO)[C@@H](O)[C@@H]2O)c(=O)[nH]1` [ARAURIDINE], the inhibition result in data set [1], in data set [3] and in data set [4] was “inactive” in each case. Besides, the results for the Activity result in data set [2] and in data set [5] were “Not toxic” and “Non-toxic”, respectively.
Regarding `COc1cc([C@@H](O)[C@@H](CO)Oc2ccc(/C=C/CO)cc2OC)ccc1O` (relative stereo), the inhibition entry in data set [1], in data set [3] and in data set [4] was “inactive” each time. Further, the Activity result was “Not toxic” in data set [2] and “Non-toxic” in data set [5].
